This note sets out measurements from ChEMBL document CHEMBL1772951, “Synthesis of some novel benzofuran-2-yl(4,5-dihyro-3,5-substituted diphenylpyrazol-1-yl) methanones and studies on the antiproliferative effects and reversal of multidrug resistance of human MDR1-gene transfected mouse lymphoma cells in vitro” (Eur J Med Chem, 2011).

The subject of series [1] is L5178Y MDR1-transfected mouse lymphoma cells (Mus musculus). Kind of series: Antiproliferative activity against mouse MDR1-transfected L5178Y lymphoma cells after 72 hrs by MTT assay. The settings on record: L5178Y MDR1, 72 h.
The target of series [2] is ATP-dependent translocase ABCB1 (Homo sapiens, UniProt P08183). Kind of series: Inhibition of human MDR1 expressed in mouse L5178Y cells assessed as rhodamine 123 accumulation at 20 ug/ml preincubated for 10 mins before rhodamine 123 challenge measured after 20 mins by flow cytometry relative to wild type. Type of series: cell-based. The procedure, abridged: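 L5178Y cells were transfected with human MDR1 via pHa MDR1/A retrovirus and kept under 60 ng/ml colchicine, alongside parental cells, in McCoy's 5A with 10% horse serum at 37 °C, 5% CO₂. Cells at 2 × 10⁶/ml in serum-free medium got compound for 10 min at room temperature, then rhodamine 123 for 20 min at 37 °C. Cells were washed twice and read by flow cytometry, with verapamil as positive control. FAR = (MDR treated/MDR control)/(parental treated/parental control). One representative experiment, 1 × 10⁴ cells.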

Values after ≈ are worked out from the molar mass of the structure shown. Some results are limits rather than exact numbers.

Chain of ATP-dependent translocase ABCB1 (P08183 whole entry): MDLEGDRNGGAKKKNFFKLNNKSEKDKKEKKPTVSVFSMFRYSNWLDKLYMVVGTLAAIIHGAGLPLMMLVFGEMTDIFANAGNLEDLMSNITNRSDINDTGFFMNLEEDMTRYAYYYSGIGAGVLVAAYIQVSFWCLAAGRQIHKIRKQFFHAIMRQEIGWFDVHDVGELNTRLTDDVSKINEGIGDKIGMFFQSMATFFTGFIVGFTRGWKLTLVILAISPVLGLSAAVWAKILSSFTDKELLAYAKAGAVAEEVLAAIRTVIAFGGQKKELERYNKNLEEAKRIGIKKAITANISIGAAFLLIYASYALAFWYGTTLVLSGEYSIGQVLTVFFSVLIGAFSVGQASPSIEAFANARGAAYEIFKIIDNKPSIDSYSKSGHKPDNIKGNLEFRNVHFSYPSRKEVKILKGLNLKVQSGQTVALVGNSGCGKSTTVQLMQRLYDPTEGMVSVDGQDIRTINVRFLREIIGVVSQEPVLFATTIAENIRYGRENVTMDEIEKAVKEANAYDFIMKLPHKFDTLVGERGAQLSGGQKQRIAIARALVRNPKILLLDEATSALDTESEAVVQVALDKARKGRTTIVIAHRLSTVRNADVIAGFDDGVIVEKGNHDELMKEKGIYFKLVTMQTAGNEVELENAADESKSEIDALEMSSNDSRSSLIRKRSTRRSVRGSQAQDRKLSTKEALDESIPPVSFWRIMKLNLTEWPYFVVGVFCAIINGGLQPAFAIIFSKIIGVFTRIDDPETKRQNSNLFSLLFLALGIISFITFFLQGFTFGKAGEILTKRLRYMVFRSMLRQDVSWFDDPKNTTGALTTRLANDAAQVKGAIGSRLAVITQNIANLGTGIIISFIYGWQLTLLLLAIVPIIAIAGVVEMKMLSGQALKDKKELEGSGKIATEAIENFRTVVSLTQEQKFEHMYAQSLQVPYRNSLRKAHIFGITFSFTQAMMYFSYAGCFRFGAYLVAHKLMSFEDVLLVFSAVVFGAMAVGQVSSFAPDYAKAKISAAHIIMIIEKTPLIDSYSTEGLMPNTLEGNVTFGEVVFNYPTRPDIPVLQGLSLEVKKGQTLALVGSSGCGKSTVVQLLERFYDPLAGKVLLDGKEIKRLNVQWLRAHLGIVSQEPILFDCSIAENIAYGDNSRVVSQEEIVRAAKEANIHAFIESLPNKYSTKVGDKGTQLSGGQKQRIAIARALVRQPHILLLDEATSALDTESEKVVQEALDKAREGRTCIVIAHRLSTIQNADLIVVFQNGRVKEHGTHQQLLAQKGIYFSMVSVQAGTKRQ

The term IC50 denotes the concentration at which inhibition is half-maximal. A high value points to a need for much substance. `COc1ccc(C2CC(c3ccc(Cl)cc3)=NN2C(=O)c2cc3ccccc3o2)cc1` (centres undefined) displayed an IC50 in series [1] of 5.74 µg/mL (≈ 13.3 µM). Further, in series [2], the RFU was determined as 5.85.

`COc1ccc(C2CC(c3ccc(Cl)cc3)=NN2C(=O)c2cc3ccccc3o2)cc1OC` (centres undefined): in series [1], the IC50 amounted to 6.29 µg/mL (≈ 13.6 µM). In series [2], the RFU turned out to be 5.87.

In series [1], `O=C(c1cc2ccccc2o1)N1N=C(c2ccc(F)cc2)CC1c1ccccc1Cl` (centres undefined) registered an IC50 of 45.2 µg/mL (≈ 108 µM). In addition, the RFU in series [2] is listed as 16.94.

For the molecule `O=C(c1cc2ccccc2o1)N1N=C(c2ccc(F)cc2)CC1c1ccccc1` (centres undefined), in series [1], the concentration for half-maximal inhibition (IC50) came out at 11.8 µg/mL (≈ 30.6 µM). In series [2], the RFU stood at 15.82.

Regarding `COc1ccc(C2CC(c3ccccc3)=NN2C(=O)c2cc3ccccc3o2)cc1` (centres undefined), in series [1], half-maximal inhibition (IC50) required 4.57 µg/mL (≈ 11.5 µM). Also, the RFU in series [2] is 26.77.

In series [1], `O=C(c1cc2ccccc2o1)N1N=C(c2ccc(F)cc2)CC1c1ccc(F)cc1` (centres undefined) returned an IC50 greater than 50 µg/mL. The RFU in series [2] stood at 14.56.

On to `O=C(c1cc2ccccc2o1)N1N=C(c2ccc(F)cc2)CC1c1ccc([N+](=O)[O-])cc1` (centres undefined), for which the IC50 in series [1] is greater than 50 µg/mL. In addition, the RFU in series [2] is 12.58.

Turning to `O=C(c1cc2ccccc2o1)N1N=C(c2ccccc2)CC1c1ccc(Cl)cc1` (centres undefined), the IC50 in series [1] came out at 5.13 µg/mL (≈ 12.8 µM). Further, in series [2], the RFU was determined as 8.34.

Turning to `Cc1ccc(C2CC(c3ccc(F)cc3)=NN2C(=O)c2cc3ccccc3o2)cc1` (centres undefined), the half-inhibitory concentration (IC50) in series [1] is greater than 50 µg/mL. In series [2], the RFU was determined as 10.52.

As to `O=C(c1cc2ccccc2o1)N1N=C(c2ccccc2)CC1c1ccccc1Cl` (centres undefined), the half-inhibitory concentration (IC50) in series [1] came out at 6.22 µg/mL (≈ 15.5 µM). Also, the RFU in series [2] turned out to be 16.1.

With `COc1ccc(C2CC(c3ccccc3)=NN2C(=O)c2cc3ccccc3o2)cc1OC` (centres undefined), the IC50 in series [1] is 6.89 µg/mL (≈ 16.2 µM). Moreover, the RFU in series [2] is recorded as 29.9.

Consider `COc1ccc(C2CC(c3ccc(F)cc3)=NN2C(=O)c2cc3ccccc3o2)cc1` (centres undefined), for which the IC50 in series [1] amounted to 23 µg/mL (≈ 55.5 µM). Further, the RFU in series [2] is on record as 8.72.

For the molecule `O=C(c1cc2ccccc2o1)N1N=C(c2ccc(Cl)cc2)CC1c1ccc(Cl)cc1` (centres undefined), the IC50 in series [1] was 8.5 µg/mL (≈ 19.5 µM). In series [2], the RFU is 2.9.

As to `O=C(c1cc2ccccc2o1)N1N=C(c2ccc(Cl)cc2)CC1c1ccccc1Cl` (centres undefined), half-maximal inhibition in series [1] (IC50) required 44.8 µg/mL (≈ 103 µM). Further, the RFU in series [2] is reported as 6.02.

`O=C(c1cc2ccccc2o1)N1N=C(c2ccccc2)CC1c1ccccc1` (centres undefined) yielded an IC50 in series [1] of 7.58 µg/mL (≈ 20.7 µM). The RFU in series [2] is on record as 18.8.

`O=C(c1cc2ccccc2o1)N1N=C(c2ccc(F)cc2)CC1c1ccc(Cl)cc1` (centres undefined): the IC50 in series [1] was greater than 50 µg/mL. For the same molecule, the RFU in series [2] turned out to be 6.96.

Molecule `O=C(c1cc2ccccc2o1)N1N=C(c2ccccc2)CC1c1ccc(F)cc1` (centres undefined) had an IC50 in series [1] of 9.94 µg/mL (≈ 25.8 µM). Further, in series [2], the RFU came to 20.06.

In series [1], `Cc1ccc(C2CC(c3ccccc3)=NN2C(=O)c2cc3ccccc3o2)cc1` (centres undefined) displayed an IC50 of 16.6 µg/mL (≈ 43.6 µM). In series [2], the RFU amounted to 7.59.

In series [1], `O=C(c1cc2ccccc2o1)N1N=C(c2ccc(Cl)cc2)CC1c1ccccc1` (centres undefined) gave an IC50 of 13.6 µg/mL (≈ 34 µM). Further, the RFU in series [2] is recorded as 6.77.

On to `O=C(c1cc2ccccc2o1)N1N=C(c2ccccc2)CC1c1ccc([N+](=O)[O-])cc1` (centres undefined), for which the IC50 in series [1] was determined as 4.87 µg/mL (≈ 11.8 µM). In addition, the RFU in series [2] is recorded as 15.18.

The molecule `COc1ccc(C2CC(c3ccc(F)cc3)=NN2C(=O)c2cc3ccccc3o2)cc1OC` (centres undefined) registered an IC50 in series [1] greater than 50 µg/mL. The RFU in series [2] came to 16.22.

Take `O=C(c1cc2ccccc2o1)N1N=C(c2ccc(Cl)cc2)CC1c1ccc([N+](=O)[O-])cc1` (centres undefined): in series [1], the concentration for half-maximal inhibition (IC50) came out at 34.1 µg/mL (≈ 76.5 µM). Moreover, the RFU in series [2] came out at 12.61.
